# Activity calls are given as the source filed them. The calls are words filed in the database; no cut-off is given here.
# Tests used:
# [1] = Cytotoxicity against human NCI60 cells assessed as cellular growth at 10 uM after 48 hrs by SRB assay relative to untreated control; assay type: functional
# Procedure, shortened: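 NCI-60 panel lines grown in RPMI 1640 with 5% FBS and 2 mM L-glutamine. Plated at 5000–40,000 cells/well and preincubated 24 h at 37 °C, 5% CO₂, with time-zero plates fixed in TCA. Compounds, dissolved in DMSO and diluted in medium, were applied for 48 h. Cells were TCA-fixed (10% final for adherent, 16% for suspension) and stained with 0.4% SRB in 1% acetic acid. Dye was solubilised in 10 mM Tris base and read at 515 nm; growth was expressed as a percentage of untreated control.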
# Ovis aries = organism: Ovis aries; test: Inhibition of sheep brain tubulin polymerization at 10 uM
# Procedure, shortened: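 Microtubule protein from sheep brain, purified by two assembly/disassembly cycles (37 °C/0 °C), in 100 mM MES pH 6.6, 1 mM EGTA, 0.5 mM MgCl₂. Compounds in DMSO were tested at a single concentration, with incubation at 37 °C for 10 min and then 0 °C for 5 min before measuring assembly rate, following a modified Guénard protocol.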
# HCT-15 [2] = test: Cytotoxicity against human HCT15 cells at 10^-5 M after 72 hrs by MTS assay; assay type: functional; settings: HCT-15, 72 h, read-out: GI
# Procedure, shortened: (§1)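 Cells grown in RPMI with 10% fetal calf serum, penicillin, streptomycin and fungizone under 5% CO₂. Plated in 96-well plates and dosed 24 h later with compound in DMSO (1% final DMSO; controls got DMSO alone). After 72 h, MTS was added for 3 h at 37 °C and A490 read. Inhibition = (1 − OD treated/OD control) × 100, in triplicate.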
# PC-3 [3] = test: Cytotoxicity against human PC3 cells at 10^-6 M after 72 hrs by MTS assay; assay type: functional; settings: PC-3, 72 h, read-out: GI
# Procedure, shortened: (§2)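 Preliminary screen at 10^-5 and 10^-6 M. Cells were grown in RPMI with 10% fetal calf serum plus penicillin, streptomycin and fungizone under 5% CO₂, plated in 96-well plates, and dosed 24 h later from DMSO stocks (1% DMSO final, same in controls). After 72 h, MTS was added for 3 h at 37 °C and absorbance read at 490 nm. Inhibition was calculated as (1 − OD treated/OD control) × 100, in triplicate.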
# PC-3 [4] = test: Cytotoxicity against human PC3 cells at 10^-5 M after 72 hrs by MTS assay; assay type: functional; settings: PC-3, 72 h, read-out: GI; procedure, shortened: as §2
# A549 [5] = test: Cytotoxicity against human A549 cells at 10^-5 M after 72 hrs by MTS assay; assay type: functional; settings: A549, 72 h, read-out: GI; procedure, shortened: as §1
# HT-29 [6] = test: Cytotoxicity against human HT-29 cells at 10^-5 M after 72 hrs by MTS assay; assay type: functional; settings: HT-29, 72 h, read-out: GI; procedure, shortened: as §1
# K562 [7] = test: Cytotoxicity against human K562 cells at 10^-5 M after 72 hrs by MTS assay; assay type: functional; settings: K562, 72 h, read-out: GI; procedure, shortened: as §1
# HL-60 [8] = test: Cytotoxicity against human HL60 cells at 10^-6 M after 72 hrs by MTS assay; assay type: functional; settings: HL-60, 72 h, read-out: GI; procedure, shortened: as §1
# OVCAR-8 [9] = test: Cytotoxicity against human OVCAR8 cells at 10^-5 M after 72 hrs by MTS assay; assay type: functional; settings: OVCAR-8, 72 h, read-out: GI; procedure, shortened: as §2
# MCF7 [10] = test: Cytotoxicity against human MCF7 cells at 10^-5 M after 72 hrs by MTS assay; assay type: functional; settings: MCF7, 72 h, read-out: GI
# HCT-116 [11] = test: Cytotoxicity against human HCT116 cells at 10^-6 M after 72 hrs by MTS assay; assay type: functional; settings: HCT-116, 72 h, read-out: GI; procedure, shortened: as §1
# HCT-116 [12] = test: Cytotoxicity against human HCT116 cells at 10^-5 M after 72 hrs by MTS assay; assay type: functional; settings: HCT-116, 72 h, read-out: GI; procedure, shortened: as §1
# [13] = Cytotoxicity against human MDA231 cells at 10^-5 M after 72 hrs by MTS assay; assay type: functional; settings: MDA-MB-231, 72 h, read-out: GI; procedure, shortened: as §2
# OVCAR-8 [14] = test: Cytotoxicity against human OVCAR8 cells at 10^-6 M after 72 hrs by MTS assay; assay type: functional; settings: OVCAR-8, 72 h, read-out: GI; procedure, shortened: as §2
# SK-OV-3 [15] = test: Cytotoxicity against human SKOV3 cells at 10^-6 M after 72 hrs by MTS assay; assay type: functional; settings: SK-OV-3, 72 h, read-out: GI; procedure, shortened: as §2
# [16] = Cytotoxicity against human HL60R cells at 10^-5 M after 72 hrs by MTS assay; assay type: functional, HL-60; settings: read-out: GI; procedure, shortened: as §1
# MCF7 [17] = test: Cytotoxicity against human MCF7 cells at 10^-6 M after 72 hrs by MTS assay; assay type: functional; settings: MCF7, 72 h, read-out: GI
# HT-29 [18] = test: Cytotoxicity against human HT-29 cells at 10^-6 M after 72 hrs by MTS assay; assay type: functional; settings: HT-29, 72 h, read-out: GI; procedure, shortened: as §1
# [19] = Cytotoxicity against human MDA231 cells at 10^-6 M after 72 hrs by MTS assay; assay type: functional; settings: MDA-MB-231, 72 h, read-out: GI; procedure, shortened: as §2
# SF-268 [20] = test: Cytotoxicity against human SF268 cells at 10^-5 M after 72 hrs by MTS assay; assay type: functional; settings: SF-268, 72 h, read-out: GI; procedure, shortened: as §2
# HCT-15 [21] = test: Cytotoxicity against human HCT15 cells at 10^-6 M after 72 hrs by MTS assay; assay type: functional; settings: HCT-15, 72 h, read-out: GI; procedure, shortened: as §1
# [22] = Cytotoxicity against human HL60R cells at 10^-6 M after 72 hrs by MTS assay; assay type: functional; settings: read-out: GI; procedure, shortened: as §1
# SF-268 [23] = test: Cytotoxicity against human SF268 cells at 10^-6 M after 72 hrs by MTS assay; assay type: functional; settings: SF-268, 72 h, read-out: GI; procedure, shortened: as §2
# A549 [24] = test: Cytotoxicity against human A549 cells at 10^-6 M after 72 hrs by MTS assay; assay type: functional; settings: A549, 72 h, read-out: GI; procedure, shortened: as §1
# SK-OV-3 [25] = test: Cytotoxicity against human SKOV3 cells at 10^-5 M after 72 hrs by MTS assay; assay type: functional; settings: SK-OV-3, 72 h, read-out: GI; procedure, shortened: as §2
# K562 [26] = test: Cytotoxicity against human K562 cells at 10^-6 M after 72 hrs by MTS assay; assay type: functional; settings: K562, 72 h, read-out: GI; procedure, shortened: as §1
# MIA PaCa-2 [27] = test: Cytotoxicity against human MIAPaCa2 cells at 10^-6 M after 72 hrs by MTS assay; assay type: functional; settings: MIA PaCa-2, 72 h, read-out: GI
# MIA PaCa-2 [28] = test: Cytotoxicity against human MIAPaCa2 cells at 10^-5 M after 72 hrs by MTS assay; assay type: functional; settings: MIA PaCa-2, 72 h, read-out: GI
# HL-60 [29] = test: Cytotoxicity against human HL60 cells at 10^-5 M after 72 hrs by MTS assay; assay type: functional; settings: HL-60, 72 h, read-out: GI; procedure, shortened: as §1
structure (smiles),measurement,setting,value
COc1cc(/C(=C2\O[C@@H]([C@H](O)CO)[C@H]3OC(C)(C)O[C@@H]23)c2ccc3ccccc3c2)cc(OC)c1OC,Activity,[1],96%
COc1cc(/C(=C2\O[C@@H]([C@H]3COC(C)(C)O3)[C@H]3OC(C)(C)O[C@@H]23)c2ccc3c(c2)OCO3)cc(OC)c1OC,Activity,[1],61%
COc1cc(/C(=C2\O[C@@H]([C@H](O)CO)[C@H]3OC(C)(C)O[C@@H]23)c2ccc3c(c2)OCO3)cc(OC)c1OC,Activity,[1],106%
COc1cc(/C(=C2\O[C@@H]([C@H](O)CO)[C@H]3OC(C)(C)O[C@@H]23)c2cccc(N)c2)cc(OC)c1OC,Activity,[1],103%
same,tubulin polymerization inhibition call (active/not active),Ovis aries,inactive
COc1cc(/C(=C2\O[C@@H]([C@H]3COC(C)(C)O3)[C@H]3OC(C)(C)O[C@@H]23)c2cccc(N)c2)cc(OC)c1OC,Activity,[1],102%
COc1ccc(/C(=C2/O[C@@H]([C@H](O)CO)[C@H]3OC(C)(C)O[C@@H]23)c2cc(OC)c(OC)c(OC)c2)cc1O,Activity,[1],79%
COc1cc(C(=C(CO)CO)c2ccc3c(c2)OCO3)cc(OC)c1OC,tubulin polymerization inhibition call (active/not active),Ovis aries,inactive
COc1cc(/C(=C2/O[C@@H]([C@H](O)CO)[C@H]3OC(C)(C)O[C@@H]23)c2cccc([N+](=O)[O-])c2)cc(OC)c1OC,inhibition of growth at 10 µM,HCT-15 [2],6%
same,inhibition of growth at 1 µM,PC-3 [3],1%
same,inhibition of growth at 10 µM,PC-3 [4],23%
same,inhibition of growth at 10 µM,A549 [5],14%
same,inhibition of growth at 10 µM,HT-29 [6],4%
same,inhibition of growth at 10 µM,K562 [7],18%
same,inhibition of growth at 1 µM,HL-60 [8],11%
same,inhibition of growth at 10 µM,OVCAR-8 [9],0%
same,inhibition of growth at 10 µM,MCF7 [10],14%
same,inhibition of growth at 1 µM,HCT-116 [11],0%
same,inhibition of growth at 10 µM,HCT-116 [12],0%
same,inhibition of growth at 10 µM,[13],0%
same,inhibition of growth at 1 µM,OVCAR-8 [14],0%
same,inhibition of growth at 1 µM,SK-OV-3 [15],10%
same,inhibition of growth at 10 µM,[16],11%
same,inhibition of growth at 1 µM,MCF7 [17],4%
same,inhibition of growth at 1 µM,HT-29 [18],4%
same,inhibition of growth at 1 µM,[19],0%
same,inhibition of growth at 10 µM,SF-268 [20],26%
same,inhibition of growth at 1 µM,HCT-15 [21],10%
same,inhibition of growth at 1 µM,[22],6%
same,inhibition of growth at 1 µM,SF-268 [23],17%
same,inhibition of growth at 1 µM,A549 [24],8%
same,inhibition of growth at 10 µM,SK-OV-3 [25],16%
same,inhibition of growth at 1 µM,K562 [26],0%
same,inhibition of growth at 1 µM,MIA PaCa-2 [27],0%
same,inhibition of growth at 10 µM,MIA PaCa-2 [28],0%
same,inhibition of growth at 10 µM,HL-60 [29],10%

# Source: ChEMBL document CHEMBL1828575, “Design, synthesis and antiproliferative activities of biarylolefins based on polyhydroxylated and carbohydrate scaffolds” (Eur J Med Chem, 2011)
